Data on 29 compounds can be found in ChEMBL document CHEMBL1124334, “Hypolipidemic 2-[4-(1,1-dimethylethyl)phenyl]-4H-3,1-benzoxazin-4-ones. Structure-activity relationships of a novel series of high-density lipoprotein elevators” (1989).

Holding throughout (assay type): functional
Test [1] is filed under the species Rattus norvegicus. Briefly: Change in plasma triglycerides in normocholesterolemic rats at 0.2 % composition of dose with diet given in a period of 3 days. In a few lines: (§1)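 Young male Wistar rats (120–150 g) fed basal powdered rodent diet ad libitum, with compound mixed into the diet at 0.2% w/w for 3 or 7 days. Plasma triglyceride and total cholesterol were then measured by standard enzymatic methods. Results are % change relative to controls.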

Test [2] has as its system Rattus norvegicus. The test is described as follows: Percent change in plasma total cholesterol in cholesterol-fed rats at 200 mg/kg dose given in a period of 3 days. In a few lines: (§2)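 Young male Wistar rats (120–150 g), groups of eight, fed ad libitum rodent diet with 0.5% w/w cholesterol and 0.25% cholic acid for 10 days. Compound suspended in 0.5% w/w tragacanth mucilage and given daily by stomach tube over the final 3 days; controls got vehicle. After overnight starvation, rats were killed 3 h post final dose and cardiac blood taken into heparin.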

The species named for test [3] is Rattus norvegicus. The test is described as follows: Change in plasma total cholesterol in normocholesterolemic rats at 0.2 % composition of dose with diet given in a period of 3 days. The essentials: as §1
The test system of test [4] is Rattus norvegicus. The test is described as follows: Percent change in plasma triglycerides in cholesterol-fed rats at 200 mg/kg dose given in a period of 3 days. In a few lines: as §2
Test [5] concerns Rattus norvegicus. Briefly: Percent change in plasma HDL cholesterol in cholesterol-fed rats at 200 mg/kg dose given in a period of 3 days. The essentials:
as §2

In test [6] the test system is Rattus norvegicus. The test is described as follows: Ratio of plasma HDL cholesterol/total cholesterol at 200 g/kg for 3 days. To be noted: in the assay text read “200 mg/kg” for “200 g/kg”. The essentials:
as §2

Test [7] can be described thus: Ratio of plasma HDL cholesterol/total cholesterol at 25 mg/kg for 3 days. To be noted: dose 200 mg/kg; in the assay text read “200 mg/kg” for “25 mg/kg”. In a few lines: as §2
The species named for test [8] is Rattus norvegicus. The test is described as follows: The compound was tested for % change in plasma triglycerides in normocholesterolemic rats at 0.2 % composition of dose with diet given in a period of 7 days. The essentials:
as §1

Test [9] is filed under the species Rattus norvegicus. The test is described as follows: The compound was tested for % change in plasma total cholesterol in normocholesterolemic rats at 0.2 % composition of dose with diet given in a period of 7 days. The essentials: as §1

On to `Cc1ccc2nc(-c3ccc(C(C)(C)C)cc3)n(C)c(=O)c2c1`, for which the Change was -3% in test [1]; 2% in [2]; 2% in test [3]; 8% in [4]; 6% in test [5]. Moreover, in test [6], the “Change in HDL/total cholesterol ratio” value is on record as -5.

In the case of `Cc1ccc2nc(-c3ccc(C(C)C)cc3)oc(=O)c2c1`, the Change is given as 7% in test [1]; -26% in test [2]; -11% in test [3]; -17% in [4]; 33% in test [5]. For the same compound, in [7], the Ratio turned out to be 79.

For the compound `CC(C)(C)c1ccc(-c2nc3ccc(N)cc3c(=O)o2)cc1`, the Change is given as 1% in test [1]; -25% in test [2]; 4% in [3]; -11% in [4]; 4% in test [5]. In test [6], the “Change in HDL/total cholesterol ratio” value came out at 25.

Regarding `CC(C)(C)c1ccc(-c2nc3ccc([N+](=O)[O-])cc3c(=O)o2)cc1`, the Change in test [8] was -27%; in test [2], -23%; in [9], 1%; in test [4], -19%; in test [5], -8%. For the same compound, the “Change in HDL/total cholesterol ratio” value in [6] amounted to 13.

Consider `CNc1nc(-c2ccc(C(C)(C)C)cc2)nc2ccc(C)cc12`, for which the Change in [2] was 27%; in test [4], 79%; in [5], 10%. Moreover, in [6], the “Change in HDL/total cholesterol ratio” value was -12.

For the compound `CC(C)(C)c1ccc(-c2nc3ccc(NS(=O)(=O)c4ccccc4)cc3c(=O)o2)cc1`, the Change in test [1] was 27%; in test [2] it was 7%; in [3], 5%; in test [4], -7%; in [5], 30%. The “Change in HDL/total cholesterol ratio” value in [6] turned out to be 35.

On to `CC(C)(C)c1ccc(-c2nc3ccc(Cl)cc3c(=O)o2)cc1`, for which the Change in test [8] is -36%; in [2], -18%; in test [9] it was -31%; in test [4], -30%; in [5], 16%. For the same compound, the “Change in HDL/total cholesterol ratio” value in test [6] is reported as 31.

In the case of `Cc1ccc2nc(-c3ccccc3C(C)(C)C)oc(=O)c2c1`, the Change in test [8] was -13%; in test [2], -6%; in [9], -11%; in test [4], -25%; in [5], -3%. The Ratio in test [7] came out at 6.

Turning to `CC(C)(C)c1ccc(C(=O)Nc2ccc(Br)cc2C(=O)O)cc1`, the Change in test [1] is on record as -20%; in test [2] it was -29%; in test [3] it was -56%; in [4], -26%; in [5], 24%. The “Change in HDL/total cholesterol ratio” value in test [6] amounted to 70.

On to `CCCCc1ccc2nc(-c3ccc(C(C)(C)C)cc3)oc(=O)c2c1`, for which the Change in test [1] was -32%; in test [2], -4%; in test [3], -3%; in [4], 22%; in test [5], 65%. In addition, the “Change in HDL/total cholesterol ratio” value in test [6] is on record as 69.

As for `CN(C(=O)c1ccc(C(C)(C)C)cc1)c1ccc(Br)cc1C(=O)O`, the Change in test [1] is on record as 10%; in test [2], -22%; in test [3] it was -10%; in test [4], -13%; in [5] it was 33%. In [6], the “Change in HDL/total cholesterol ratio” value was 59.

Take `Cc1ccc2nc(-c3ccc(C(C)(C)C)cc3)nc(O)c2c1`: the Change was 28% in test [1]; -17% in test [2]; 1% in test [3]; -18% in test [4]; 24% in test [5]. In test [6], the “Change in HDL/total cholesterol ratio” value turned out to be 25.

`CCOC(=O)C(C)(C)Oc1ccc(Cl)cc1` [CLOFIBRATE]: the Change in [8] is recorded as -48%; in test [2], -30%; in [9] it was -27%; in test [4], -10%; in test [5], -10%. The “Change in HDL/total cholesterol ratio” value in test [6] was 8.

Turning to `CC(C)(C)c1ccc(-c2nc3ccc(I)cc3c(=O)o2)cc1`, the Change in test [8] is -35%; in test [2], -26%; in test [9] it was -48%; in test [4], -3%; in [5], 17%. Also, the “Change in HDL/total cholesterol ratio” value in [6] is 50.

`COC(=O)c1cc(Br)ccc1NC(=O)c1ccc(C(C)(C)C)cc1`: the Change was -7% in [1]; -49% in test [2]; -34% in test [3]; -22% in [4]; -7% in test [5]. In addition, the “Change in HDL/total cholesterol ratio” value in test [6] is 70.

Consider `CC(C)(C)c1ccc(-c2nc3ccc(C(F)(F)F)cc3c(=O)o2)cc1`, for which the Change is recorded as -45% in test [1]; -18% in [2]; -40% in test [3]; -6% in [4]; -8% in [5]. In addition, in test [6], the “Change in HDL/total cholesterol ratio” value is 11.

Take `CN(C)c1ccc2nc(-c3ccc(C(C)(C)C)cc3)oc(=O)c2c1`: the Change is -12% in test [1]; -4% in [2]; 10% in [3]; 16% in [4]; 26% in [5]. In addition, the “Change in HDL/total cholesterol ratio” value in test [6] was found to be 22.

On to `O=C(O)c1cccnc1` [NIACIN], for which the Change in test [8] is on record as -3%; in test [2], -29%; in test [9] it was -4%; in test [4] it was -39%; in test [5], 20%. For the same compound, in test [6], the Ratio turned out to be 63.

With `CC(C)(C)c1ccc(-c2nc3ccc(-c4ccccc4)cc3c(=O)o2)cc1`, the Change in test [1] was 1%; in test [2], -8%; in test [3], 0%; in [4] it was 0%; in [5] it was 60%. For the same compound, the “Change in HDL/total cholesterol ratio” value in [6] was 74.

Regarding `COC(=O)c1ccc2nc(-c3ccc(C(C)(C)C)cc3)oc(=O)c2c1`, the Change in test [1] is on record as -13%; in test [2], 29%; in [3], -2%; in [4], 0%; in test [5], 18%. Further, the “Change in HDL/total cholesterol ratio” value in test [6] is listed as -4.

For `COc1ccc2nc(-c3ccc(C(C)(C)C)cc3)oc(=O)c2c1`, the Change is -52% in test [1]; -28% in [2]; -48% in [3]; -26% in test [4]; 21% in test [5]. For the same compound, the Ratio in [6] is 52.

For the compound `Cc1ccc2nc(Cc3ccc(C(C)(C)C)cc3)oc(=O)c2c1`, the Change was 1% in test [2], 27% in test [4] and -19% in test [5]. For the same compound, in test [6], the “Change in HDL/total cholesterol ratio” value was -27.

Turning to `CC(C)(C)c1ccc(-c2nc3ccc(C(C)(C)C)cc3c(=O)o2)cc1`, the Change in test [1] was -17%; in test [2], 63%; in test [3], -15%; in test [4] it was 52%; in test [5], 30%. In addition, the “Change in HDL/total cholesterol ratio” value in test [6] is recorded as -17.

Take `CCCCCCCCc1ccc2nc(-c3ccc(C(C)(C)C)cc3)oc(=O)c2c1`: the Change in [1] was -14%; in test [2], -9%; in test [3] it was -1%; in test [4] it was -7%; in test [5], 35%. In addition, in test [6], the “Change in HDL/total cholesterol ratio” value is given as 29.

`CC(C)(C)c1ccc(C(=O)Nc2ccc(Br)cc2C(N)=O)cc1`: the Change is listed as 29% in test [1]; -8% in test [2]; 4% in test [3]; -11% in [4]; -1% in test [5]. Further, in [6], the “Change in HDL/total cholesterol ratio” value was found to be 4.

Turning to `CC(C)(C)c1ccc(C(=O)O)cc1`, the Change in [8] was -41%; in [2] it was -62%; in [9], -38%; in test [4], -38%; in test [5], -50%. The “Change in HDL/total cholesterol ratio” value in test [6] is reported as 60.

For the compound `COC(=O)c1cc(C)ccc1NC(=O)c1ccc(C(C)(C)C)cc1`, the Change is reported as -8% in [1]; -20% in test [2]; -4% in test [3]; 68% in [4]; 25% in test [5]. The “Change in HDL/total cholesterol ratio” value in test [6] was found to be 46.

Turning to `CC(C)(C)c1ccc(-c2nc3ccccc3c(=O)o2)cc1`, the Change is -32% in test [8]; -41% in test [2]; -24% in [9]; -26% in test [4]; 49% in test [5]. Besides, in test [6], the “Change in HDL/total cholesterol ratio” value is given as 131.

Turning to `CC(C)(C)c1ccc(-c2nc3ccc(NS(C)(=O)=O)cc3c(=O)o2)cc1`, the Change in test [1] is -8%; in test [2] it was -16%; in test [3], -3%; in test [4], 6%; in [5], 22%. Also, the “Change in HDL/total cholesterol ratio” value in test [6] was determined as 27.
